The subject of series [1] is Plasmodium falciparum. In words: Antimalarial activity against multidrug-resistant Plasmodium falciparum K1 infected in erythrocytes after 48 hrs by [3H]hypoxanthine incorporation assay. The class given is functional, organism-based. The essentials:
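P. falciparum K1 (multidrug-resistant) was grown in RPMI 1640 with 20 mM HEPES, 32 mM NaHCO3, 10% […] human serum and 3% erythrocytes, at 37 C under 3% CO2. Early-ring cultures (1.5% erythrocytes, 1% parasitemia) were exposed to compound for 24 h at 0.1% final DMSO. [3H]hypoxanthine (0.5 μCi) was then added for a further 24 h, and incorporation was counted by scintillation. IC50 is the 50% growth reduction; values are the mean of six replicates; dihydroartemisinin was the reference.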

The test system of a further series is Vero. Kind of series: Cytotoxicity against African green monkey Vero cells by MTT assay. Type of series: cell-based. The conditions noted are these: Chlorocebus sabaeus. In general terms: Tetrazolium assays rely on reduction of a dye to a coloured formazan, in cell work by metabolically active cells.
Series [2] has as its system Saccharomyces cerevisiae. Kind of series: Inhibition of Saccharomyces cerevisiae CK Cytochrome b-c1 complex assessed as DQH-induced reduction of cyt bc1 complex by redoxdifference spectra.
Series [3] can be described thus: Inhibition of wild type Saccharomyces cerevisiae CK Cytochrome b-c1 complex by spectrophotometry. The essentials:
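Purified bc1 from wild-type yeast strain CKWT grown in YPGal was diluted to 8 nM. Inhibitor was added before starting with 50 μM decylubiquinol; 550 nm read at room temperature. IC50 taken from a concentration series.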

Series [4] has as its system Saccharomyces cerevisiae. Kind of series: Inhibition of electron transfer from Q(o) site to iron cluster of Saccharomyces cerevisiae CK Cytochrome b-c1 complex assessed as DQH-induced reduction of cyt bc1 complex by redoxdifference spectra. The essentials: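 Purified yeast bc1 at 2 μM in 50 mM K-phosphate with 0.05% UM; inhibitors added at final 5 μM (test) or 40 μM (stigmatellin, antimycin A). Redox difference spectra recorded as decylubiquinol-reduced bc1-inhibitor complex minus protein-inhibitor complex.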

Series [5] concerns Plasmodium falciparum. Kind of series: Inhibition of Cytochrome b-c1 complex in Plasmodium falciparum 3D7 cell free extracts assessed as decyclobiquinol-linked cytochrome c reduction by spectrophotometry. The essentials:
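Cell-free extract of P. falciparum 3D7 was made by 20 s sonication on ice and adjusted to 0.1 mg protein/mL by Bradford assay. Steady-state decylubiquinol/cytochrome c reductase activity was read at ε550-542nm at 21 C in 50 mM potassium phosphate pH 7.5 with 2 mM EDTA, 10 mM KCN and 30 μM equine cytochrome c. Reactions were started with 50 μM decylubiquinol, compound added without preincubation, DMSO ≤0.3%. IC50 came from four-parameter sigmoidal fits of three separate assays.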

Series [6] can be described thus: Inhibition of Cytochrome b-c1 complex in yeast mitochondrial membrane assessed as decyclobiquinol-linked cytochrome c reduction by spectrophotometry. Type of series: cell membranes, Saccharomyces cerevisiae. The essentials:
(§1)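 Steady-state decylubiquinol/cytochrome c reductase in yeast mitochondrial membranes (YPD-grown at 28 C) or male Wistar rat (125-170 g) liver microsomes. bc1 set to 5 nM; 50 mM K-phosphate pH 7.5, 2 mM EDTA, 10 mM KCN, 30 μM equine cytochrome c. Start: 50 μM decylubiquinol. ε550-542nm read at 21 C; no preincubation, DMSO ≤0.3%. IC50 from four-parameter sigmoidal fit, three separate assays.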

Series [7] is described as follows: Inhibition of Cytochrome b-c1 complex in Wistar rat liver microsomes assessed as decyclobiquinol-linked cytochrome c reduction by spectrophotometry. On the set-up: species or system Microsome. The essentials:
as §1
Background: Liver microsomes are a subcellular fraction often used to study metabolism.

The nature of series [8]: Therapeutic index, ratio of IC50 for African green monkey (Cercopithecus aethiops) Vero cells to IC50 for multidrug-resistant Plasmodium falciparum K1. The class given is cell-based. As to conditions: read-out: Ratio IC50.
Setting [9] is: Plasmodium falciparum, K1, read-out: IC50.

A word on the IC50: it is the concentration that inhibits the measured activity by half.

Active and inactive are the calls of the source. No cut-off for these calls is given here. Bounds are passed on as bounds.

Turning to `CCC(C)CC(=O)OCC(C)(C)CC1=C(O)C(=O)c2ccccc2C1=O` (centres undefined), the figures for the IC50 in the series with Plasmodium falciparum [1] (setting [9]) and with Vero were 0.19 µM and 2.3 µM, respectively.
On to `CCCCCC[C@H]1C(=O)O[C@H](C)[C@H](NC(=O)c2cccc(NC=O)c2O)C(=O)O[C@@H](C)[C@@H]1OC(=O)CC(C)C`, for which, in the series on Saccharomyces cerevisiae [2], the outcome was Active.
Take `CC(C)CC(=O)OCC(C)(C)CC1=C(O)C(=O)c2ccccc2C1=O`: the IC50 in the series with Plasmodium falciparum [1] (setting [9]) was found to be 0.41 µM; with Vero it was 0.55 µM.
Turning to `CCC(CC)C(=O)OCC(C)(C)CC1=C(O)C(=O)c2ccccc2C1=O`, the IC50 with Plasmodium falciparum [1] (setting [9]) was determined as 16.6 µM; in the series on Vero, 104 µM.
Compound `C/C=C(C)/C=C/C=C/[C@H](OC)[C@@H](C)[C@@H](OC)[C@@H](C)CCc1oc2c(O)c(OC)cc(OC)c2c(=O)c1C` [STIGMATELLIN] showed an IC50 in series [3] of 0.0091 µM. In the series on Saccharomyces cerevisiae [4], the result was Active.
Regarding `CC(=O)OCC(C)(C)CC1=C(O)C(=O)c2ccccc2C1=O`, the IC50 came out at 10.9 µM in the series with Plasmodium falciparum [1] (setting [9]) and 139 µM in the series on Vero.
For `CCCCCCCCCCCCCC(=O)OCC(C)(C)CC1=C(O)C(=O)c2ccccc2C1=O`, the IC50 in the series with Plasmodium falciparum [1] (setting [9]) was determined as 0.032 µM; in the series on Vero, 58.4 µM; with Plasmodium falciparum [5] it was 0.008 µM; in series [6], 0.0796 µM; in series [7], 2.5 µM; in series [3] it was 0.77 µM. Besides, in series [8], the selectivity ratio is 1830. For the same compound, the outcome with Saccharomyces cerevisiae [4] was Active.
As to `CC(C)C(=O)OCC(C)(C)CC1=C(O)C(=O)c2ccccc2C1=O`, the IC50 is 0.91 µM in the series with Plasmodium falciparum [1] (setting [9]) and 123 µM in the series with Vero.
Turning to `CCCC(=O)OCCCC1=C(O)C(=O)c2ccccc2C1=O`, the IC50 entry in the series on Plasmodium falciparum [1] was “Not Active”.
On to `CCCCCCCCCC(=O)OCC(C)(C)CC1=C(O)C(=O)c2ccccc2C1=O`, for which the IC50 in the series on Plasmodium falciparum [1] (setting [9]) is 0.72 µM; in the series with Vero, 203 µM.
`CCCC(=O)OCC(C)(C)CC1=C(O)C(=O)c2ccccc2C1=O`: the IC50 with Plasmodium falciparum [1] (setting [9]) came out at 0.91 µM; with Vero, 73.2 µM.
As for `CCCC(C)C(=O)OCC(C)(C)CC1=C(O)C(=O)c2ccccc2C1=O` (centres undefined), the IC50 with Plasmodium falciparum [1] (setting [9]) and in the series with Vero was 0.12 µM each time.
In the case of `CCCCCCC(=O)OCC(C)(C)CC1=C(O)C(=O)c2ccccc2C1=O`, the IC50 was found to be 0.81 µM in the series with Plasmodium falciparum [1] (setting [9]) and 99.3 µM in the series with Vero.
Taken in the same sequence, the figures for `CCCCCCCCCCCCCCCCCC(=O)OCC(C)(C)CC1=C(O)C(=O)c2ccccc2C1=O` were 0.133 µM and 15.5 µM.
Regarding `CCCCCCCCCCCC(=O)OCC(C)(C)CC1=C(O)C(=O)c2ccccc2C1=O`, the IC50 in the series on Plasmodium falciparum [1] (setting [9]) worked out at 0.9 µM; in the series with Vero, 249 µM.
Taken in the same sequence, the figures for `CCCCCC(=O)OCC(C)(C)CC1=C(O)C(=O)c2ccccc2C1=O` were 1.12 µM and 169 µM.
Taken in the same sequence, the figures for `CCCCCCCCCCCCCCCC(=O)OCC(C)(C)CC1=C(O)C(=O)c2ccccc2C1=O` were 0.03 µM and 4.41 µM.
For the compound `CCCCCCCC(=O)OCC1(CC2=C(O)C(=O)c3ccccc3C2=O)CCCCC1`, in the series with Plasmodium falciparum [1] (setting [9]), the IC50 came to 2.63 µM.
For the compound `CCCCCCCC(=O)OCC(C)(C)CC1=C(O)C(=O)c2ccccc2C1=O`, the IC50 in the series with Plasmodium falciparum [1] (setting [9]) was 0.13 µM; with Vero it was over 259 µM; in the series with Plasmodium falciparum [5], 0.0054 µM; in series [6], 0.016 µM; in [7] it was 3 µM; in series [3], 0.84 µM. Besides, in [8], the selectivity ratio is over 1990. In addition, the result in the series with Saccharomyces cerevisiae [4] was Active.
With `CCCCCCCCCCC(=O)OCC(C)(C)CC1=C(O)C(=O)c2ccccc2C1=O`, the 50% inhibitory concentration (IC50) in the series on Plasmodium falciparum [1] (setting [9]) is 0.7 µM; with Vero, over 233 µM.
Consider `C[C@H]1[C@@H](O)O[C@@H]2O[C@@]3(C)CC[C@H]4[C@H](C)CC[C@@H]1[C@@]24OO3` [ARTENIMOL], for which the IC50 in the series on Plasmodium falciparum [1] (setting [9]) was determined as 0.0035 µM.
Turning to `CCCCC(=O)OCC(C)(C)CC1=C(O)C(=O)c2ccccc2C1=O`, the IC50 in the series on Plasmodium falciparum [1] (setting [9]) came to 0.58 µM; in the series on Vero, 7.84 µM.
Taken in the same sequence, the figures for `CCCCCCCCC(=O)OCC(C)(C)CC1=C(O)C(=O)c2ccccc2C1=O` were 0.5 µM and 150 µM.
Taken in the same sequence, the figures for `CCC(C)C(=O)OCC(C)(C)CC1=C(O)C(=O)c2ccccc2C1=O` (centres undefined) were 0.22 µM and 0.87 µM.
Consider `CCC(=O)OCC(C)(C)CC1=C(O)C(=O)c2ccccc2C1=O`, for which the IC50 with Plasmodium falciparum [1] (setting [9]) was 4.1 µM; in the series on Vero it was 60.1 µM.
As for `CC(=O)OCCCC1=C(O)C(=O)c2ccccc2C1=O`, in the series with Plasmodium falciparum [1], the IC50 entry is on record as “Not Active”.
Turning to `CCCCCCCC(=O)OCCCC1=C(O)C(=O)c2ccccc2C1=O`, the IC50 in the series on Plasmodium falciparum [1] (setting [9]) was 5.15 µM.
As to `CC[C@H](C)C(=O)OCC(C)(C)CC1=C(O)C(=O)c2ccccc2C1=O`, the IC50 in the series on Plasmodium falciparum [1] (setting [9]) worked out at 0.11 µM; in the series on Vero it was 0.57 µM.
With `CCCCCCC(C)C(=O)OCC(C)(C)CC1=C(O)C(=O)c2ccccc2C1=O` (centres undefined), the values for the IC50 in the series with Plasmodium falciparum [1] (setting [9]) and in the series on Vero were 0.11 µM and 0.45 µM, respectively.

Values taken from ChEMBL document CHEMBL1156821, “Transforming rhinacanthin analogues from potent anticancer agents into potent antimalarial agents” (J Med Chem, 2010).
